Test results from PubChem BioAssay AID624363 (Broad Institute, 2012).
Values joined by “and” are separate entries in the source; they are usually repeats but may differ in a detail not shown here. Equal values may be shown once.

What follows are compounds tested on SK-MEL-5 TRPM1 promoter luciferase reporter, 24 h (assay: MITF transcriptional activity inhibition, TRPM1 luciferase – cell-based, SK-MEL-5, dry powder, set 5, dose response (AID 624363)).
In short: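 Assay system: SK-MEL-5 TRPM1 promoter luciferase reporter cells | Input: 2000 reporter cells per well | Doses: Test compounds added by pin transfer | Timing: 24 h compound treatment, 37 °C | Measured by: SteadyGlo luminescence | Controls: Parthenolide at 27 µM as positive control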

| SMILES | AC50 |
| --- | --- |
| CN1CCN(C2=C(NC(=O)c3ccccc3)C(=O)c3ccccc3C2=O)CC1 | 1.04 µM |
| C=CCNC1=C(N2CCN(CC)CC2)C(=O)c2ccccc2C1=O | 4.47 µM |
| O=C(NC1=C(N2CCSCC2)C(=O)c2ccccc2C1=O)c1ccc(Br)cc1 | 10.1 µM |
| CC(=O)NC1=C(c2cccc(Cl)c2)C(=O)c2ccccc2C1=O | 3.67 µM |
| O=C1C(Nc2ccccc2)=C(N2CCSCC2)C(=O)c2ccccc21 | 9.7 µM |
| CCN(CC)CCCNC1=C(Nc2ccccc2)C(=O)c2ccccc2C1=O | 2.17 µM |
| NC1=C(NC(=O)c2ccccc2)C(=O)c2ccccc2C1=O | 4.08 µM |
| Cc1ccc(C(=O)NC2=C(c3ccc(OC(F)(F)F)cc3)C(=O)c3ccccc3C2=O)o1 | 13.4 µM |
| NC1=C(NS(=O)(=O)c2cccs2)C(=O)c2ccccc2C1=O | 4.17 µM |
| O=C(NC1=C(N2CCSCC2)C(=O)c2ccccc2C1=O)c1ccccc1 | 4.96 µM |
| O=C1C(NS(=O)(=O)c2cccs2)=C(N2CCCCC2)C(=O)c2ccccc21 | 22.1 µM |
| COc1cccc(C2=C(NC(=O)c3ccccc3)C(=O)c3ccccc3C2=O)c1 | 16.6 µM |
| CN1CCN(C2=C(NS(=O)(=O)c3ccccc3)C(=O)c3ccccc3C2=O)CC1 | 1.09 µM |
| CCN(CC)CCCCNC1=C(Nc2ccccc2)C(=O)c2ccccc2C1=O | 4.14 µM |
| COC1=C(NS(=O)(=O)c2ccccc2)C(=O)c2ccccc2C1=O | 4.93 µM |
| O=C1C(NS(=O)(=O)c2ccc(Br)s2)=C(N2CCCCC2)C(=O)c2ccccc21 | 23.3 µM |
| O=C1C(NS(=O)(=O)c2ccc(Br)cc2)=C(N2CCCCC2)C(=O)c2ccccc21 | 27.7 µM |
| COc1ccc(C2=C(NC(=O)c3ccccc3Cl)C(=O)c3ccccc3C2=O)cc1 | 5.18 µM |
| CC(=O)NC1=C(c2ccccc2)C(=O)c2ccccc2C1=O | 6.67 µM |
| COc1ccc(S(=O)(=O)N(C(C)=O)c2ccc(OC(C)=O)c3ccccc23)cc1[N+](=O)[O-] | 6.42 µM |
| Cc1nc2ccccc2n1/N=C/c1ccc([N+](=O)[O-])s1 | 4.34 µM |
| C=CCNC1=C(N2CCN(C)CC2)C(=O)c2ccccc2C1=O | 3.89 µM |

| SMILES | AC50 |
| --- | --- |
| COc1ccc(C2=C(NC(=O)c3ccccc3OC)C(=O)c3ccccc3C2=O)cc1 | 23.7 µM |
| C=CCNC1=C(N2CCCCC2)C(=O)c2ccccc2C1=O | 0.983 µM |
| O=C1C(NS(=O)(=O)c2cccs2)=C(N2CCOCC2)C(=O)c2ccccc21 | 12.4 µM |
| C=CCNC1=C(NCCN(CC)CC)C(=O)c2ccccc2C1=O | 4.88 µM |
| COc1ccc(C2=C(NC(C)=O)C(=O)c3ccccc3C2=O)cc1 | 4.84 µM |
| O=C1C(Nc2ccccc2)=C(N2CCN(c3ccccc3)CC2)C(=O)c2ccccc21 | 12.1 µM |
| COc1cccc(-c2cc(C(=O)NC3=C(Cl)C(=O)c4ccccc4C3=O)ccc2OC)c1 | 3.34 µM |
| Cc1ccc(C(=O)NC2=C(c3ccccc3)C(=O)c3ccccc3C2=O)o1 | 3.23 µM |
| O=C(NC1=C(c2ccc(OC(F)(F)F)cc2)C(=O)c2ccccc2C1=O)c1ccco1 | 20.9 µM |
| O=C1C(NCCCN2CCOCC2)=C(Nc2ccccc2)C(=O)c2ccccc21 | 3.7 µM |
| O=C1C(NS(=O)(=O)c2ccc(Br)s2)=C(N2CCOCC2)C(=O)c2ccccc21 | 15 µM |
| CC(=O)N(C)C1=C(N2CCCCC2)C(=O)c2ccccc2C1=O | 0.796 µM |
| CCN1CCN(C2=C(NS(=O)(=O)c3ccc(Br)s3)C(=O)c3ccccc3C2=O)CC1 | 3.89 µM |
| CCN1CCN(C2=C(NC(=O)c3ccccc3)C(=O)c3ccccc3C2=O)CC1 | 0.783 µM |
| O=C1C(Nc2ccccc2)=C(c2ccccc2)C(=O)c2ccccc21 | 4.49 µM |
| CCN1c2ccccc2NC2N=C(OC)C(c3ccccc3)C21 (stereo not drawn) | 3.74 µM |
| C=CCNC1=C(NC(=O)c2ccccc2)C(=O)c2ccccc2C1=O | 26.5 µM |
| CN1CCN(C2=C(NS(=O)(=O)c3ccc(Br)cc3)C(=O)c3ccccc3C2=O)CC1 | 7.58 µM |
| COc1ccc(C(=O)NC2=C(c3ccccc3)C(=O)c3ccccc3C2=O)cc1 | 14.4 µM |
| O=C1C(Nc2ccccc2)=C(N2CCOCC2)C(=O)c2ccccc21 | 12.8 µM and 7.07 µM |
| COC1=C(NS(=O)(=O)c2cccs2)C(=O)c2ccccc2C1=O | 17.5 µM |
